Results as given in ChEMBL document CHEMBL1144695, “Synthesis and evaluation of novel polyaminocarboxylate-based antitumor agents” (J Med Chem, 2008).

Key:
HeLa = assay: Cytotoxicity against human HeLa cells after 72 hrs by MTS assay; type: functional, cell-based
Outline: (§1)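 Cells attached 24 h before dosing: HeLa at 2000 cells/well in MEM with 10% FBS, and HT29 at 5000 cells/well in RPMI-1640 with 10% FBS. At least five serial dilutions were added for 72 h at 37 °C in 5% CO2. MTS/PMS was then added for 3 h and absorbance read at 490 nm, relative to untreated solvent controls. Runs were at least triplicate, and IC50 came from nonlinear regression.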

HT-29 = assay: Cytotoxicity against human HT29 cells after 72 hrs by MTS assay; type: functional, cell-based; conditions: HT-29, 72 h; outline: as §1
MRC5 = assay: Induction of proliferation in human MRC5 cells; type: functional; design: unit: fraction of untreated control
Outline: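 Normal MRC-5 lung fibroblasts were grown in EMEM with 10% FBS, seeded at 5000 cells/well and allowed 24 h to attach. Chelators at 50 µM were given for 72 h at 37 °C in 5% CO2. Read-out was MTS/PMS for 3 h, with absorbance at 490 nm expressed as a fraction of untreated solvent controls. Runs were at least triplicate.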

Structure (SMILES) | IC50 (HeLa) | IC50 (HT-29) | Activity (MRC5)
O=C(O)CN1CCN(CC(=O)O)CCN(CC(Cc2ccc([N+](=O)[O-])cc2)N(CC(=O)O)CC(=O)O)CC1 (stereo unspecified) | > 100 µM | 45.7 µM | 
O=C(O)CN(CCN(CC(=O)O)CC(=O)O)CCN(CC(=O)O)CC(=O)O [PENTETIC ACID] | 264 µM | 39.1 µM | 
O=C(O)CN1CCN(CCN(CC(=O)O)CC(=O)O)CCN(CC(=O)O)CC1 |  | 7.3 µM | 2
O=C(O)CN1CCN(CCN(CC(=O)O)Cc2ccc([N+](=O)[O-])cc2)CCN(CC(=O)O)CC1 | 8.4 µM | 6.8 µM | 2
O=C(O)CNC(Cc1ccc(Nc2ccc([N+](=O)[O-])c3nonc23)cc1)CN1CCN(CC(=O)O)CCN(CC(=O)O)CC1 (stereo unspecified) |  |  | 2
O=C(O)CNC(Cc1ccc([N+](=O)[O-])cc1)CN1CCN(CC(=O)O)CCN(CC(=O)O)CC1 (stereo unspecified) | 7.1 µM | 5 µM | 2
CC(=O)N(O)CCCCCNC(=O)CCC(=O)N(O)CCCCCNC(=O)CCC(=O)N(O)CCCCCN [DEFEROXAMINE] | > 50 µM | 36.1 µM | 
O=C(O)CN1CCN(CCN(CC(=O)O)Cc2ccccc2)CCN(CC(=O)O)CC1 | 4.4 µM | 2.6 µM | 2
O=C(O)CNCCN1CCN(CC(=O)O)CCN(CC(=O)O)CC1 | 5.7 µM | 4.7 µM | 2
